From ChEMBL document CHEMBL4689842, “EUbOPEN Chemogenomics Library wave 1” (2021)

Tested on: Fibroblast
Assay: Multiplex assay against human fibroblast
Type: toxicity, cell-based
Procedure, shortened: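 Values for tubulin, mitochondrial-mass and membrane-permeability phenotypes are per cents of cells with healthy nuclei. These cells were identified by CellPathfinder machine-learning gating of live cells that had been stained at seeding with Hoechst33342, BioTracker Green Microtubule Cytoskeleton Dye, MitoTracker Red and Annexin V Alexa Fluor 680 and imaged on a CQ1 microscope at 37°C and 5% CO2 after compound addition. The gating first set Hoechst high-intensity objects apart from normal cells, then split normal cells into healthy, pyknosed or fragmented nuclei, and pyknosed cells into mitotic or apoptotic.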

[1] = 12 h, 1 µM, compound concentration 1 uM, replicate 1
[2] = 12 h, 1 µM, compound concentration 1 uM, replicate 2
[3] = 12 h, 10 µM, compound concentration 10 uM, replicate 1
[4] = 12 h, 10 µM, compound concentration 10 uM, replicate 2
[5] = 24 h, 1 µM, compound concentration 1 uM, replicate 1
[6] = 24 h, 1 µM, compound concentration 1 uM, replicate 2
[7] = 24 h, 10 µM, compound concentration 10 uM, replicate 1
[8] = 24 h, 10 µM, compound concentration 10 uM, replicate 2
[9] = 48 h, 1 µM, compound concentration 1 uM, replicate 1
[10] = 48 h, 1 µM, compound concentration 1 uM, replicate 2
[11] = 48 h, 10 µM, compound concentration 10 uM, replicate 1
[12] = 48 h, 10 µM, compound concentration 10 uM, replicate 2

## CCOC(=O)c1c(C)[nH]c2ccc3c(c12)CN1CCc2cc(OC)ccc2C1O3 (stereo unspecified)
[1]
  Population Apoptotic (%): 69%
  Population Fragmented Nuclei (%): 21%
  Population Healthy Nuclei (%): 51%
  Population Hoechst High Intensity Objects (%): 8%
  Population Membrane Permeable-Phenotype (%): 8%
  Population Mitochondria Different-Phenotype (%): 23%
  Population Mitotic Cells (%): 30%
  Population Normal (%): 91%
  Population Pyknosed Nuclei (%): 26%
  Population Tubulin-Different-Phenotype (%): 43%
  Total Cell Count: 150
[2]
  Population Apoptotic (%): 9%
  Population Fragmented Nuclei (%): 9%
  Population Healthy Nuclei (%): 76%
  Population Hoechst High Intensity Objects (%): 9%
  Population Membrane Permeable-Phenotype (%): 3%
  Population Mitochondria Different-Phenotype (%): 70%
  Population Mitotic Cells (%): 90%
  Population Normal (%): 90%
  Population Pyknosed Nuclei (%): 14%
  Population Tubulin-Different-Phenotype (%): 62%
  Total Cell Count: 65
[3]
  Population Apoptotic (%): 82%
  Population Fragmented Nuclei (%): 18%
  Population Healthy Nuclei (%): 38%
  Population Hoechst High Intensity Objects (%): 7%
  Population Membrane Permeable-Phenotype (%): 12%
  Population Mitochondria Different-Phenotype (%): 74%
  Population Mitotic Cells (%): 17%
  Population Normal (%): 92%
  Population Pyknosed Nuclei (%): 43%
  Population Tubulin-Different-Phenotype (%): 80%
  Total Cell Count: 88
[4]
  Population Apoptotic (%): 80%
  Population Fragmented Nuclei (%): 2%
  Population Healthy Nuclei (%): 75%
  Population Hoechst High Intensity Objects (%): 11%
  Population Membrane Permeable-Phenotype (%): 70%
  Population Mitochondria Different-Phenotype (%): 100%
  Population Mitotic Cells (%): 20%
  Population Normal (%): 88%
  Population Pyknosed Nuclei (%): 22%
  Population Tubulin-Different-Phenotype (%): 100%
  Total Cell Count: 84
[5]
  Population Apoptotic (%): 62%
  Population Fragmented Nuclei (%): 29%
  Population Healthy Nuclei (%): 58%
  Population Hoechst High Intensity Objects (%): 13%
  Population Membrane Permeable-Phenotype (%): 13%
  Population Mitochondria Different-Phenotype (%): 13%
  Population Mitotic Cells (%): 37%
  Population Normal (%): 86%
  Population Pyknosed Nuclei (%): 12%
  Population Tubulin-Different-Phenotype (%): 48%
  Total Cell Count: 152
[6]
  Population Apoptotic (%): 8%
  Population Fragmented Nuclei (%): 9%
  Population Healthy Nuclei (%): 75%
  Population Hoechst High Intensity Objects (%): 5%
  Population Membrane Permeable-Phenotype (%): 1%
  Population Mitochondria Different-Phenotype (%): 58%
  Population Mitotic Cells (%): 91%
  Population Normal (%): 94%
  Population Pyknosed Nuclei (%): 14%
  Population Tubulin-Different-Phenotype (%): 35%
  Total Cell Count: 65
[7]
  Population Apoptotic (%): 70%
  Population Fragmented Nuclei (%): 27%
  Population Healthy Nuclei (%): 46%
  Population Hoechst High Intensity Objects (%): 20%
  Population Membrane Permeable-Phenotype (%): 13%
  Population Mitochondria Different-Phenotype (%): 70%
  Population Mitotic Cells (%): 30%
  Population Normal (%): 79%
  Population Pyknosed Nuclei (%): 25%
  Population Tubulin-Different-Phenotype (%): 86%
  Total Cell Count: 99
[8]
  Population Apoptotic (%): 89%
  Population Fragmented Nuclei (%): 6%
  Population Healthy Nuclei (%): 52%
  Population Hoechst High Intensity Objects (%): 11%
  Population Membrane Permeable-Phenotype (%): 83%
  Population Mitochondria Different-Phenotype (%): 100%
  Population Mitotic Cells (%): 10%
  Population Normal (%): 88%
  Population Pyknosed Nuclei (%): 41%
  Population Tubulin-Different-Phenotype (%): 100%
  Total Cell Count: 87
[9]
  Population Apoptotic (%): 64%
  Population Fragmented Nuclei (%): 32%
  Population Healthy Nuclei (%): 54%
  Population Hoechst High Intensity Objects (%): 14%
  Population Membrane Permeable-Phenotype (%): 9%
  Population Mitochondria Different-Phenotype (%): 9%
  Population Mitotic Cells (%): 35%
  Population Normal (%): 85%
  Population Pyknosed Nuclei (%): 12%
  Population Tubulin-Different-Phenotype (%): 47%
  Total Cell Count: 155
[10]
  Population Apoptotic (%): 100%
  Population Fragmented Nuclei (%): 33%
  Population Healthy Nuclei (%): 66%
  Population Hoechst High Intensity Objects (%): 11%
  Population Membrane Permeable-Phenotype (%): 6%
  Population Mitochondria Different-Phenotype (%): 3%
  Population Mitotic Cells (%): 0%
  Population Normal (%): 88%
  Population Pyknosed Nuclei (%): 0%
  Total Cell Count: 185
[11]
  Population Apoptotic (%): 90%
  Population Fragmented Nuclei (%): 36%
  Population Healthy Nuclei (%): 50%
  Population Hoechst High Intensity Objects (%): 28%
  Population Membrane Permeable-Phenotype (%): 10%
  Population Mitochondria Different-Phenotype (%): 82%
  Population Mitotic Cells (%): 10%
  Population Normal (%): 71%
  Population Pyknosed Nuclei (%): 12%
  Population Tubulin-Different-Phenotype (%): 84%
  Total Cell Count: 108
[12]
  Population Apoptotic (%): 66%
  Population Fragmented Nuclei (%): 46%
  Population Healthy Nuclei (%): 51%
  Population Hoechst High Intensity Objects (%): 25%
  Population Membrane Permeable-Phenotype (%): 0%
  Population Mitochondria Different-Phenotype (%): 74%
  Population Mitotic Cells (%): 33%
  Population Normal (%): 74%
  Population Pyknosed Nuclei (%): 1%
  Population Tubulin-Different-Phenotype (%): 89%
  Total Cell Count: 223
